This note sets out measurements from ChEMBL document CHEMBL3102789, “Synthesis and biological evaluation of novel oxadiazole derivatives: a new class of thymidine phosphorylase inhibitors as potential anti-tumor agents” (Bioorg Med Chem, 2014).

The target in one assay is Thymidine phosphorylase (Escherichia coli K-12, UniProt P07650). The assay can be described thus: Inhibition of Escherichia coli thymidine phosphorylase using […] as substrate after 10 mins by spectrophotometric analysis. In outline: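 Commercial E. coli TP in potassium phosphate buffer, pH 7.4, with […] substrate (1.5 mM stock). Test material incubated with the reaction mix for 10 min at 25 °C. Absorbance at 290 nm then read continuously at 10, 20 and 30 min. Substrate-free blanks were subtracted. Run in triplicate; IC50 given as mean ± SEM of three independent experiments.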
Thymidine phosphorylase, sequence (P07650 whole entry): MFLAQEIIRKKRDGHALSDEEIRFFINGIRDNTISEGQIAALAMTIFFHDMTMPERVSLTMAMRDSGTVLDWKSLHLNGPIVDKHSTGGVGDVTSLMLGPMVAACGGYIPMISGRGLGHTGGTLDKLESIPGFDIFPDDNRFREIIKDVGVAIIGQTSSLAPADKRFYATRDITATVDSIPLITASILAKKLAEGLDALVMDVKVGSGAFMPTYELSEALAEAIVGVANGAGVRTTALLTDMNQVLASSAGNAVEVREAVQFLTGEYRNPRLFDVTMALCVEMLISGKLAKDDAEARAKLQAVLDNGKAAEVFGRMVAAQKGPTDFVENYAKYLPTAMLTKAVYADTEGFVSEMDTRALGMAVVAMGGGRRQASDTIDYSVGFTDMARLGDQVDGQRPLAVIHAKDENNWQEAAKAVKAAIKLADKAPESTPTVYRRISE

The target in assay [1] is Thymidine phosphorylase (Escherichia coli K-12) (UniProt P07650). The assay can be described thus: Ratio of 7-deazaxanthine IC50 to compound IC50 for Escherichia coli thymidine phosphorylase using […] as substrate after 10 mins by spectrophotometric analysis.
Thymidine phosphorylase (Escherichia coli K-12), sequence (P07650 whole entry, looked up): as the sequence (P07650 whole entry) above

In turn, `COc1cc(-c2nn(CNCCc3ccccc3)c(=S)o2)cc(OC)c1OC` gave an IC50 against Thymidine phosphorylase of 69.3 µM.
On Thymidine phosphorylase, `S=c1oc(-c2ccccc2)nn1CNc1ccccc1Cl` had an IC50 of 118 µM.
As for `Cc1ccc(-c2nn(CNc3ccc(C)c(C)c3)c(=S)o2)cc1`, on Thymidine phosphorylase, half-maximal inhibition (IC50) was put at 83.2 µM.
Same read-out and setting: then `S=c1oc(-c2ccccc2Br)nn1CNc1ccccc1Cl`, with 21.8 µM; and `S=c1oc(-c2ccc(Cl)cc2)nn1CNc1ccccc1Cl`, with 46.4 µM; and `Cc1ccc(-c2nn(CNc3ccc(Cl)c(Cl)c3)c(=S)o2)cc1`, with 134 µM.
`Cc1ccc(NCn2nc(-c3ccccc3)oc2=S)cc1C` returned an IC50 on Thymidine phosphorylase of 40.6 µM.
On to `COc1ccc([N+](=O)[O-])cc1NCn1nc(-c2ccc(C)cc2)oc1=S`, for which the Ratio IC50 in assay [1] turned out to be 2.5. The same compound yielded a half-maximal inhibitory concentration (IC50) at Thymidine phosphorylase of 14.4 µM.
`COc1cc(-c2nn(CNc3ccccc3C)c(=S)o2)cc(OC)c1OC` displayed an IC50 at Thymidine phosphorylase of 117 µM.
Same read-out and setting: then `Oc1ccccc1-c1nn(CNc2ccccc2Cl)c(=S)o1`, with 130 µM; and `Cc1ccc(-c2nn(CNc3cccc(C)c3C)c(=S)o2)cc1`, with 23.7 µM.
On the same count and under the same terms, then `Cc1ccccc1NCn1nc(-c2ccc(Cl)cc2)oc1=S`, with 58.2 µM; and `COc1ccccc1NCn1nc(-c2ccccc2)oc1=S`, with 87.2 µM.
Compound `COc1ccccc1NCn1nc(-c2ccc(Cl)cc2)oc1=S` gave an IC50 on Thymidine phosphorylase of 88.7 µM.
In the case of `S=c1oc(-c2ccc(Cl)cc2)nn1CNc1ccc(Br)cc1`, the IC50 against Thymidine phosphorylase is 173 µM.
The same measure, in the same setting: then `Cc1ccc(NCn2nc(-c3ccc(C)cc3)oc2=S)cc1`, with 54.7 µM; and `COc1cccc(NCn2nc(-c3ccc(C)cc3)oc2=S)c1`, with 84.4 µM; and `S=c1oc(-c2ccccc2Br)nn1CNc1ccc(Br)cc1`, with 26.3 µM.
Still for that read-out and setting: then `Cc1ccc(-c2nn(CNc3ccccc3)c(=S)o2)cc1`, with 104 µM.
`COc1ccccc1NCn1nc(-c2ccccc2Br)oc1=S` displayed an IC50 on Thymidine phosphorylase of 17.6 µM.
On Thymidine phosphorylase, `COc1cccc(NCn2nc(-c3ccccc3)oc2=S)c1` returned an IC50 of 40.6 µM.

What is called IC50 is the midpoint of a concentration-inhibition curve. Higher therefore signals weaker potency in that assay.
